Source: ChEMBL document CHEMBL1156340 (J Med Chem, 2010)
≈ marks a conversion by molar mass, not a printed value.

What was measured:
[1] = Cmax in dog at 2 mg/kg, po; assay type: ADME, organism-based, Canis lupus familiaris; set-up: dose 2 mg/kg, route oral; conditions: in vivo
Summary of the method: (§1)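 Single-dose pharmacokinetics in each species by oral and intravenous routes; the rat intravenous arm was given intra-arterially. n ≥ 3 per study. Mouse exposure is reported as AUC0-8h.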

[2] = AUC in dog at 1 mg/kg, iv; assay type: ADME, organism-based, Canis lupus familiaris; set-up: dose 1 mg/kg, route intravenous; conditions: plasma
Summary of the method: (§2)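 Single-dose pharmacokinetic study with at least 3 animals per study; the ia route is intra-arterial administration.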

[3] = AUC in cynomolgus monkey at 1 mg/kg, iv; assay type: ADME, organism-based, Macaca fascicularis; set-up: dose 1 mg/kg, route intravenous; conditions: plasma; summary of the method: as §2
[4] = Crystalline aqueous solubility at pH 7.9; assay type: physicochemical; conditions: aqueous solution
[5] = Tmax in cynomolgus monkey at 2 mg/kg, po; assay type: ADME, organism-based, Macaca fascicularis; set-up: dose 2 mg/kg, route oral; conditions: in vivo
Summary of the method: (§3)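 Single-dose plasma pharmacokinetics with at least 3 animals per study. Tmax comes from oral dosing, and clearance and Vss from the parenteral arm. In rat that arm was given intra-arterially; in mouse, dog and monkey it was intravenous. Bioavailability is absolute, comparing the oral and parenteral arms.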

[6] = Volume of distribution at steady state in Sprague-Dawley rat at 5 mg/kg, ia; assay type: ADME, organism-based; set-up: dose 5 mg/kg, route intra-arterial; conditions: in vivo, read-out: Vdss; summary of the method: as §3
[7] = Oral bioavailability in Sprague-Dawley rat at 10 mg/kg; assay type: ADME, organism-based; conditions: in vivo; summary of the method: as §3
[8] = Cmax in cynomolgus monkey at 2 mg/kg, po; assay type: ADME, organism-based, Macaca fascicularis; set-up: dose 2 mg/kg, route oral; conditions: in vivo; summary of the method: as §1
[9] = Crystalline aqueous solubility at pH 6.5; assay type: physicochemical; conditions: aqueous solution
[10] = Oral bioavailability in BALB/c mouse at 12 mg/kg; assay type: ADME, organism-based; conditions: in vivo; summary of the method: as §1
[11] = Oral bioavailability in dog at 2 mg/kg, po; assay type: ADME, organism-based, Canis lupus familiaris; conditions: in vivo; summary of the method: as §3
Liver microsomes [12] = test: Metabolic stability in rat liver microsomes assessed as glutathione conjugate at 30 uM in presence of glutathione; assay type: ADME, Microsome
Summary of the method: (§4)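 Liver microsomes (mouse, rat or human) were fortified with 5 mM glutathione and incubated with 30 μM compound, then screened for glutathione conjugates.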

[13] = AUC in Sprague-Dawley rat at 10 mg/kg, po; assay type: ADME, organism-based; set-up: dose 10 mg/kg, route oral; conditions: plasma; summary of the method: as §2
[14] = AUC (0 to 8 h) in BALB/c mouse at 12 mg/kg, po; conditions: plasma
[15] = Oral bioavailability in cynomolgus monkey at 2 mg/kg, po; assay type: ADME, organism-based, Macaca fascicularis; conditions: in vivo; summary of the method: as §3
[16] = Half life in Sprague-Dawley rat at 5 mg/kg, ia; assay type: ADME, organism-based; set-up: dose 5 mg/kg, route intra-arterial; conditions: in vivo; summary of the method: as §1
[17] = Cmax in BALB/c mouse at 12 mg/kg, po; assay type: ADME, organism-based; set-up: dose 12 mg/kg, route oral; conditions: in vivo; summary of the method: as §1
[18] = Tmax in dog at 2 mg/kg, po; assay type: ADME, organism-based, Canis lupus familiaris; set-up: dose 2 mg/kg, route oral; conditions: in vivo; summary of the method: as §3
[19] = Volume of distribution at steady state in dog at 1 mg/kg, iv; assay type: ADME, organism-based, Canis lupus familiaris; set-up: dose 1 mg/kg, route intravenous; conditions: in vivo, read-out: Vdss; summary of the method: as §3
[20] = Plasma clearance in cynomolgus monkey at 1 mg/kg, iv; assay type: ADME, organism-based, Macaca fascicularis; set-up: dose 1 mg/kg, route intravenous; summary of the method: as §3
[21] = AUC in Sprague-Dawley rat at 5 mg/kg, ia; assay type: ADME, organism-based; set-up: dose 5 mg/kg, route intra-arterial; conditions: plasma; summary of the method: as §2
[22] = Half life in BALB/c mouse at 6 mg/kg, iv; assay type: ADME, organism-based; set-up: dose 6 mg/kg, route intravenous; conditions: in vivo; summary of the method: as §1
[23] = Volume of distribution at steady state in cynomolgus monkey at 1 mg/kg, iv; assay type: ADME, organism-based, Macaca fascicularis; set-up: dose 1 mg/kg, route intravenous; conditions: in vivo, read-out: Vdss; summary of the method: as §3
[24] = Plasma clearance in dog at 1 mg/kg, iv; assay type: ADME, organism-based, Canis lupus familiaris; set-up: dose 1 mg/kg, route intravenous; summary of the method: as §3
[25] = Metabolic stability in mouse liver microsomes assessed as glutathione conjugate at 30 uM in presence of glutathione; assay type: ADME, Microsome; summary of the method: as §4
[26] = Half life in cynomolgus monkey at 1 mg/kg, iv; assay type: ADME, organism-based, Macaca fascicularis; set-up: dose 1 mg/kg, route intravenous; conditions: in vivo; summary of the method: as §1
[27] = Tmax in Sprague-Dawley rat at 10 mg/kg, po; assay type: ADME, organism-based; set-up: dose 10 mg/kg, route oral; conditions: in vivo; summary of the method: as §3
[28] = AUC (0 to 8 h) in BALB/c mouse at 6 mg/kg, iv; conditions: plasma
[29] = Volume of distribution at steady state in BALB/c mouse at 6 mg/kg, iv; assay type: ADME, organism-based; set-up: dose 6 mg/kg, route intravenous; conditions: in vivo, read-out: Vdss; summary of the method: as §3
[30] = Cmax in Sprague-Dawley rat at 10 mg/kg, po; assay type: ADME, organism-based; set-up: dose 10 mg/kg, route oral; conditions: in vivo; summary of the method: as §1
[31] = AUC in dog at 2 mg/kg, po; assay type: ADME, organism-based, Canis lupus familiaris; set-up: dose 2 mg/kg, route oral; conditions: plasma; summary of the method: as §2
[32] = Plasma clearance in BALB/c mouse at 6 mg/kg, iv; assay type: ADME, organism-based; set-up: dose 6 mg/kg, route intravenous; summary of the method: as §3
[33] = Tmax in BALB/c mouse at 12 mg/kg, po; assay type: ADME, organism-based; set-up: dose 12 mg/kg, route oral; conditions: in vivo; summary of the method: as §3
[34] = AUC in cynomolgus monkey at 2 mg/kg, po; assay type: ADME, organism-based, Macaca fascicularis; set-up: dose 2 mg/kg, route oral; conditions: plasma; summary of the method: as §2
[35] = Half life in dog at 1 mg/kg, iv; assay type: ADME, organism-based, Canis lupus familiaris; set-up: dose 1 mg/kg, route intravenous; conditions: in vivo; summary of the method: as §1
Liver microsomes [36] = test: Metabolic stability in human liver microsomes assessed as glutathione conjugate at 30 uM in presence of glutathione; assay type: ADME, Microsome; summary of the method: as §4
[37] = Plasma clearance in Sprague-Dawley rat at 5 mg/kg, ia; assay type: ADME, organism-based; set-up: dose 5 mg/kg, route intra-arterial; summary of the method: as §3

Cmax [1]: 1 µM | AUC [2]: 3.9 µM·h | AUC [3]: 5.8 µM·h | solubility thermodynamic [4]: > 4000 µg/mL | Tmax [5]: 0.8 h | Vd [6]: 0.7 L/kg | bioavailability [7]: 91% | Cmax [8]: 1.9 µM | solubility thermodynamic [9]: 280 µg/mL (≈ 629 µM) | bioavailability [10]: 88% | bioavailability [11]: 58% | Stability (Liver microsomes [12]): Stable | AUC [13]: 88 µM·h | AUC(0-8h) [14]: 33.9 µM·h | bioavailability [15]: 75% | half-life [16]: 3.2 h | Cmax [17]: 23.8 µM | Tmax [18]: 0.9 h | Vd [19]: 1.8 L/kg | clearance [20]: 8.9 mL/min/kg | AUC [21]: 48 µM·h | half-life [22]: 3 h | Vd [23]: 3.5 L/kg | clearance [24]: 9.5 mL/min/kg | Stability [25]: Stable | half-life [26]: 11.9 h | Tmax [27]: 0.4 h | AUC(0-8h) [28]: 19.3 µM·h | Vd [29]: 1.3 L/kg | Cmax [30]: 43 µM | AUC [31]: 4.5 µM·h | clearance [32]: 10.8 mL/min/kg | Tmax [33]: 0.25 h | AUC [34]: 8.5 µM·h | half-life [35]: 7.9 h | Stability (Liver microsomes [36]): Stable | clearance [37]: 4.3 mL/min/kg
SMILES: COC(=O)N(CC(=O)O)Cc1cccc(OCc2nc(-c3ccc(Cl)cc3)oc2C)c1
